Where a chain is given by its changes, count along the chain named. Calls of active or inactive are those of the source. The calls are words filed in the database; no cut-off is given here.
How the values were obtained:
[1] = biological target: T1, Phosphotyrosine protein phosphatase ptpB (Mycobacterium bovis (strain BCG / Pasteur 1173P2)) (UniProt A0A0H3M0T0); assay: Inhibition of Mycobacterium bovis BCG Pasteur ptpB infected in mouse J774A.1 cells assessed as reduction in intracellular bacterial burden at 10 to 120 uM after 24 hrs post infection; type: cell-based; conditions: Mycobacterium tuberculosis variant bovis BCG
T1 sequence (whole entry): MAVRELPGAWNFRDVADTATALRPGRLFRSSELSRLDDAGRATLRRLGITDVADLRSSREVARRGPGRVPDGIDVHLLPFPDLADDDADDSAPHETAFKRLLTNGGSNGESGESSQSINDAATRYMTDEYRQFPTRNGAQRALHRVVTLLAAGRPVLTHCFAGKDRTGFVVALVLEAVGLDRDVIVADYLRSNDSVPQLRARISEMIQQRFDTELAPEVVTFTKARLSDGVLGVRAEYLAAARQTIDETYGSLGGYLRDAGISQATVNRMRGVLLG
Method in brief: (§1)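 J774A.1 mouse macrophages in DMEM with 10% heat-inactivated FBS, seeded at 2 × 10^3/well overnight. Pretreated with inhibitor in DMSO or DMSO alone, then infected with BCG Pasteur at MOI 10:1 for 4 h and washed (time 0). Medium and inhibitor renewed at 24 h. Cells lysed in 0.05% Tween 80 at 72 h; CFU counted on 7H10 after 3 weeks. Triplicate, ≥3 experiments.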

[2] = biological target: T1, Phosphotyrosine protein phosphatase ptpB (Mycobacterium bovis (strain BCG / Pasteur 1173P2)); assay: Inhibition of Mycobacterium bovis BCG Pasteur ptpB infected in mouse J774A.1 cells assessed as reduction in intracellular bacterial burden at 80 uM after 72 hrs post infection; type: cell-based; conditions: Mycobacterium tuberculosis variant bovis BCG; method in brief: as §1
[3] = biological target: T1, Phosphotyrosine protein phosphatase ptpB (Mycobacterium bovis (strain BCG / Pasteur 1173P2)); assay: Inhibition of Mycobacterium bovis BCG Pasteur ptpB infected in mouse J774A.1 cells assessed as reduction in intracellular bacterial burden at 10 to 120 uM after 72 hrs post infection relative to DMSO-treated control; type: cell-based; conditions: Mycobacterium tuberculosis variant bovis BCG; method in brief: as §1
[4] = system: Mycobacterium tuberculosis variant bovis BCG; assay: Antibacterial activity against Mycobacterium bovis BCG Pasteur infected in mouse J774A.1 cells assessed as reduction in bacterial burden at 0.3 ug/ml after 72 hrs post infection relative to control; type: functional; set-up: scale not given: the % may be the effect or the level left; method in brief: as §1
[5] = biological target: T1, Phosphotyrosine protein phosphatase ptpB (Mycobacterium bovis (strain BCG / Pasteur 1173P2)); assay: Inhibition of Mycobacterium bovis BCG Pasteur ptpB infected in mouse J774A.1 cells assessed as reduction in intracellular bacterial burden at 5 uM after 72 hrs post infection in presence of rifampicin; type: cell-based; conditions: Mycobacterium tuberculosis variant bovis BCG; method in brief: as §1
[6] = system: Mycobacterium tuberculosis variant bovis BCG; assay: Antibacterial activity against Mycobacterium bovis BCG Pasteur assessed as reduction in extracellular growth at 80 uM; type: functional, organism-based
[7] = biological target: T1, Phosphotyrosine protein phosphatase ptpB (Mycobacterium bovis (strain BCG / Pasteur 1173P2)); assay: Inhibition of Mycobacterium bovis BCG Pasteur ptpB infected in mouse J774A.1 cells assessed as reduction in intracellular bacterial burden up to 500 uM after 72 hrs post infection relative to treated-DMSO control; type: cell-based; conditions: Mycobacterium tuberculosis variant bovis BCG; method in brief: as §1
[8] = biological target: T2, Phosphotyrosine protein phosphatase (Mycobacterium tuberculosis) (UniProt A0A045ISB3); assay: Inhibition of multi-drug resistant Mycobacterium tuberculosis Beijing-W_565 ptpB infected in human THP1 cells assessed as reduction in intracellular bacterial burden at 20 to 100 uM after 72 hrs post infection relative to DMSO-treated control; type: cell-based
T2 sequence (whole entry): T1 sequence (whole entry) with G105D
Method in brief: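 PMA-differentiated THP1 cells (1 × 10^6/well) in RPMI with 10% FBS. Inhibitor (0, 20 or 80 μM in DMSO) added, then infected with thawed M. tuberculosis at MOI 1:1 for 3 h and washed 4 times. Medium and inhibitor renewed at 24 h. Cells lysed in 0.05% SDS at 72 h; CFU plated in duplicate and counted after 3 weeks. Triplicate.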

[9] = biological target: T1, Phosphotyrosine protein phosphatase ptpB (Mycobacterium bovis (strain BCG / Pasteur 1173P2)); assay: Inhibition of Mycobacterium bovis BCG Pasteur ptpB infected in mouse J774A.1 cells assessed as reduction in intracellular bacterial burden at 5 uM after 72 hrs post infection in presence of isoniazid; type: cell-based; conditions: Mycobacterium tuberculosis variant bovis BCG; method in brief: as §1
[10] = biological target: T2, Phosphotyrosine protein phosphatase (Mycobacterium tuberculosis); assay: Inhibition of multi-drug resistant Mycobacterium tuberculosis Beijing-W_565 ptpB infected in human THP1 cells assessed as reduction in intracellular bacterial burden at 20 to 80 uM after 72 hrs post infection relative to DMSO-treated control; type: cell-based
Method in brief: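 THP1 cells (1 × 10^6/well) were PMA-treated overnight. Inhibitor (20 or 80 μM, in DMSO) was added in RPMI with 10% FBS before infection with thawed bacteria at MOI 1:1. Washed four times after 3 h; inhibitor re-added at 24 h. At 72 h, cells lysed in 0.05% SDS and CFU plated (duplicate 10-fold dilutions, 7H10, 3 weeks); triplicates.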

[11] = system: Mycobacterium tuberculosis variant bovis BCG; assay: Antibacterial activity against Mycobacterium bovis BCG Pasteur infected in mouse J774A.1 cells assessed as reduction in bacterial burden at 0.1 ug/ml after 72 hrs post infection relative to control; type: functional; set-up: scale not given: the % may be the effect or the level left; method in brief: as §1

Row | SMILES | inhibition [1] | inhibition [2] | inhibition [3] | further results
1 | O=C(O)c1noc(-c2ccccc2)c1-c1cccc(-c2ccc(O)cc2)c1 | Active | Active | 81 to 87% | 
2 | CO[C@H]1/C=C/O[C@@]2(C)Oc3c(C)c(O)c4c(O)c(c(/C=N/N5CCN(C)CC5)c(O)c4c3C2=O)NC(=O)/C(C)=C\C=C\[C@H](C)[C@H](O)[C@@H](C)[C@@H](O)[C@@H](C)[C@H](OC(C)=O)[C@@H]1C [RIFAMPIN] |  |  |  | Activity [4]: <25%
3 | Cc1onc(C(=O)O)c1-c1cccc(-c2cc(Cl)c(O)c(Cl)c2)c1 |  |  |  | inhibition [5]: > 93%; Activity [6]: inactive; inhibition [7]: < 84%; inhibition [8]: < 74%; inhibition [9]: > 93%
4 | O=C(O)c1noc(-c2ccccc2)c1-c1cccc(-c2ccc(O)c(F)c2)c1 | Active | Active | 81 to 87% | 
5 | O=C(O)c1noc(-c2ccccc2)c1-c1cccc(-c2cc(Cl)c(O)c(Cl)c2)c1 | Active |  | 81 to 87% | 
6 | O=C(O)c1noc(-c2ccccc2)c1-c1cccc(-c2cc(Cl)c(O)c([N+](=O)[O-])c2)c1 | Active | Active | 81 to 87% | 
7 | COC(=O)c1c(O)cccc1OC/C=C/c1cccc(-c2cc(C(=O)O)no2)c1 [ISOXAZOLECARBOXYLIC ACID] |  |  |  | inhibition [10]: Active
8 | O=C(O)c1noc(-c2ccccc2)c1-c1cccc(-c2ccc(O)c(Cl)c2)c1 | Active | Active | 81 to 87% | 
9 | NNC(=O)c1ccncc1 [ISONIAZID] |  |  |  | Activity [11]: <25%
